Series [1] deals with Plasmodium falciparum. The series can be described thus: Effective dose against chloroquine-resistant Plasmodium falciparum FcB1R. In kind it is functional. The gist of the method: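 Asynchronous cultures in human erythrocytes (0.5% parasitemia, 1% hematocrit) received serially diluted drug, DMSO ≤0.1%. After 24 h at 37 °C, 0.5 μCi [3H]hypoxanthine was added and incubation continued another 24 h. Growth inhibition was taken versus drug-free control, ED50 read from the concentration–response curve, and reported as mean of ≥3 independent experiments.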

Series [2] deals with T1, Glutathione reductase, mitochondrial (Homo sapiens) (UniProt P00390).
T1 sequence (whole entry): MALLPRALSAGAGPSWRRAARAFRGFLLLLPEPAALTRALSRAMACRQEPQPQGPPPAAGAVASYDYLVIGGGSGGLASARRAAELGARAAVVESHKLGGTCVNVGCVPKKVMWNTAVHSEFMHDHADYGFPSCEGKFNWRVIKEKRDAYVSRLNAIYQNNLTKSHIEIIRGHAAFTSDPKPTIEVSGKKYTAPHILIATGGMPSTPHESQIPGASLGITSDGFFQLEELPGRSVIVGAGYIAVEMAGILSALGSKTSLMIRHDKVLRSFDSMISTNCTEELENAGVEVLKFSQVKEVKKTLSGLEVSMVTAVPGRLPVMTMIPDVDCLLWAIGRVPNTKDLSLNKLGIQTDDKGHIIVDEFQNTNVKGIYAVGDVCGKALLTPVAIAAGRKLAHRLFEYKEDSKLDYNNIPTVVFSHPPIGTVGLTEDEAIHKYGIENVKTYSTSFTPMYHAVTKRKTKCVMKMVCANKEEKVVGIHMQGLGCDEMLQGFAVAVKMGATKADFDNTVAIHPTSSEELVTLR
The series can be described thus: Competitive inhibition of human Glutathione Reductase.

Series [3] addresses Glutathione reductase (Plasmodium falciparum 3D7, UniProt O15770). Briefly: In vitro inhibition of Plasmodium falciparum Glutathione Reductase. Also noted: species or system FcB1. The gist of the method: (§1)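 Recombinant purified GR (about 5 mU/ml) with 100 μM NADPH in 47 mM potassium phosphate, 200 mM KCl, 1 mM EDTA, pH 6.9, at 25 °C. Enzyme, NADPH and inhibitor are premixed and the reaction is started with 100 μM GSSG. NADPH loss is read at 340 nm. IC50 is taken from increasing inhibitor concentrations in 1% final DMSO, run in duplicate.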

Series [4] addresses Glutathione reductase (Plasmodium falciparum 3D7) (UniProt O15770). The series can be described thus: Competitive inhibition of Plasmodium falciparum Glutathione Reductase. Conditions: Plasmodium falciparum FcB1.
Series [5] concerns the target T2, Glutathione reductase, mitochondrial (Homo sapiens, UniProt P00390).
T2 sequence (P00390 whole entry): T1 sequence (whole entry)
Briefly: In vitro inhibition of human Glutathione Reductase. The gist of the method: as §1

The nature of series [6]: Susceptibility of compound to hydrolysis at 37 degrees C at pH 5.0 acetate medium. In kind it is ADME. The gist of the method:
(§2)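 Prodrug (100 μM final, from 1 mM stock in 10% aqueous DMSO) is incubated at 37 °C in pH 7.4 phosphate buffer (150 mM NaCl, 4 mM NaH₂PO₄, 25 mM NaHCO₃) or pH 5.0 acetate (150 mM NaCl, 10 mM NaOAc). Half-life of ester disappearance is found by HPLC as the mean of two determinations.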

A short description of series [7]: Susceptibility of compound to hydrolysis at 37 degrees C at pH 7.4 phosphate buffer. In kind it is ADME. The gist of the method:
as §2

Series [8] in a line: Susceptibility of compound to hydrolysis at 37 degrees C for RPMI-10% human serum. In kind it is ADME. Conditions: RPMI with 10% human serum. The gist of the method:
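Prodrug (100 μM final, from 1 mM stock in 10% aqueous DMSO) is held in RPMI with 10% human serum at 37 °C and sampled from 0 to 77.5 h. Samples are mixed with EtOH plus internal reference, centrifuged, and the supernatant is analysed by HPLC. Half-life of ester disappearance is the mean of two determinations.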

The mark [9] stands for this setting: read-out: ED50 (the source's name).

Each structure is given as a SMILES string. Where only a bound is given, the exact number is not on record here.

Chain of Glutathione reductase (O15770 whole entry): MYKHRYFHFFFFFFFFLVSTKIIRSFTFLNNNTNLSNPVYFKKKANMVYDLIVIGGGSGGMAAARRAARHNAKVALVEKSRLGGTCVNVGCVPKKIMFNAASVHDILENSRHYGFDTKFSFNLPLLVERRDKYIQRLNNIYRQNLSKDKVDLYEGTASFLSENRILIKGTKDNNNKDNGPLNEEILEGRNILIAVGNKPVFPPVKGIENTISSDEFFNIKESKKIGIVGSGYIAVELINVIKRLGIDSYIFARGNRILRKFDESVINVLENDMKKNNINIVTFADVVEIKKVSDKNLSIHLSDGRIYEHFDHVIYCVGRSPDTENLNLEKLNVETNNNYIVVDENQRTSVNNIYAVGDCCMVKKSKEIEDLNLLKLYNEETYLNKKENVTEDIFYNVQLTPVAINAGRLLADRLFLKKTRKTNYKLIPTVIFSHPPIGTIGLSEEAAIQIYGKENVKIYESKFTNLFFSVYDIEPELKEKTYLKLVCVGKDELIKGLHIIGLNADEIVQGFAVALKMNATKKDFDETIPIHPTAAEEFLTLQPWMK
Chain of Glutathione reductase (Plasmodium falciparum 3D7) (O15770 whole entry): as above

A word on the IC50: it is the point on the concentration scale where inhibition reaches its midpoint. Consider `CC1=C(CCCCC(=O)O)C(=O)c2c(O)cccc2C1=O`, for which the EC50 in series [1] (setting [9]) worked out at 7.7 µM. For the same molecule, the Ki.c in series [2] was determined as 1.1 µM; in series [4] it was 2.4 µM. For the same molecule, the figures for the half-maximal inhibitory concentration (IC50) in series [3] and in series [5] were 2500 nM and 1000 nM, respectively.

As to `CC1=C(CCCCC(=O)OCc2cc(NC(=O)CN3CCCCC3)cc(Nc3ccnc4cc(Cl)ccc34)c2)C(=O)c2ccccc2C1=O`, the EC50 in series [1] (setting [9]) was found to be 47 µM.

For `CC1=C(CCCCCNC(=O)OCc2cc(NC(=O)CN3CCCCC3)cc(Nc3ccnc4cc(Cl)ccc34)c2)C(=O)c2ccccc2C1=O`, the EC50 in series [1] (read-out: ED50) was 0.144 µM.

For the molecule `O=C(CN1CCCCC1)Nc1cc(COC(=O)CCCCCc2ccccc2)cc(Nc2ccnc3cc(Cl)ccc23)c1`, the EC50 in series [1] (read-out: ED50) was determined as 0.368 µM.

For orientation: half-life means the time needed for the level to fall by half in the phase considered. Low values mean rapid decline, high ones slow decline. Take `CCN(CCCC(C)Nc1ccnc2cc(Cl)ccc12)CCOC(=O)CCCCCC1=C(C)C(=O)c2ccccc2C1=O` (stereo not drawn): the EC50 in series [1] (setting [9]) was 0.107 µM. In addition, the half-life in series [6], in series [7] and in series [8] was over 3.33 days throughout.

For `CC1=C(CCCCCC(=O)O)C(=O)c2c(O)cccc2C1=O`, the EC50 in series [1] (setting [9]) was determined as 8.2 µM. Further, the Ki.c in series [2] was 0.75 µM; in series [4], 2.3 µM. In addition, the IC50 in series [3] turned out to be 1300 nM; in series [5] it was 750 nM.

For the molecule `CC1=C(CCC(=O)OCc2cc(NC(=O)CN3CCCCC3)cc(Nc3ccnc4cc(Cl)ccc34)c2)C(=O)c2ccccc2C1=O`, in series [1] (setting [9]), the EC50 came to 144 µM.

These data come from ChEMBL document CHEMBL1134294, “A prodrug form of a Plasmodium falciparum glutathione reductase inhibitor conjugated with a 4-anilinoquinoline” (J Med Chem, 2001).
